Measurements from ChEMBL document CHEMBL1139963, “Boswellic acids and glucosamine show synergistic effect in preclinical anti-inflammatory study in rats” (2007).
The source made the active and inactive calls. The rule behind the calls is not given here.

How the values were obtained:
Rattus norvegicus [1] = test: Antiinflammatory activity against carrageenan-induced paw edema in Wistar rat assessed as reduction of paw edema at 250 mg/kg relative to control; assay type: functional, organism-based; parameters: dose 250 mg/kg
How it was run: (§1)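 Rats, five per group, were dosed orally with suspensions in 2% gum acacia. After 45 min, freshly prepared 10 mg/ml carrageenan was injected subplantar into the left hind paw, with saline in the contralateral paw. Paw volume was measured by volume differential meter immediately and hourly to 4 h. Percent protection was calculated versus control. Data are means ± SE, analysed by Student's t-test.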

Rattus norvegicus [2] = test: Antiarthritic activity against Mycobacterium tuberculosis-induced rat arthritic model at 250 mg/kg relative to control; assay type: functional, organism-based; parameters: dose 250 mg/kg
How it was run: (§2)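 Adjuvant arthritis in rats, five per group. A 5 mg/ml suspension of heat-killed Mycobacterium tuberculosis in liquid paraffin was injected subplantar into the left hind foot. Oral dosing ran from one day before immunization to day 13. Paw volume was measured on alternate days, and percent change was calculated versus the vehicle control. The chronic phase begins after day 8. Data are means ± SE, analysed by Student's t-test.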

Rattus norvegicus [3] = test: Antiinflammatory activity against carrageenan-induced paw edema in Wistar rat assessed as reduction of paw edema at 250 mg/kg after 3 hrs relative to control; assay type: functional; how it was run: as §1
Rattus norvegicus [4] = test: Antiarthritic activity against Mycobacterium tuberculosis-induced rat arthritic model assessed as inhibition of chronic phase inflammation at 250 mg/kg relative to control; assay type: functional; how it was run: as §2
Rattus norvegicus [5] = test: Antiinflammatory activity against carrageenan-induced paw edema in Wistar rat assessed as reduction of paw edema at 250 mg/kg after 4 hrs relative to control; assay type: functional; how it was run: as §1
Rattus norvegicus [6] = test: Antiarthritic activity against Mycobacterium tuberculosis-induced rat arthritic model assessed as inhibition of acute phase inflammation at 100 mg/kg relative to control; assay type: functional, organism-based; parameters: dose 100 mg/kg; how it was run: as §2
Rattus norvegicus [7] = test: Antiarthritic activity against Mycobacterium tuberculosis-induced rat arthritic model assessed as inhibition of chronic phase inflammation at 100 mg/kg relative to control; assay type: functional, organism-based; parameters: dose 100 mg/kg; how it was run: as §2
Rattus norvegicus [8] = test: Antiinflammatory activity against carrageenan-induced paw edema in Wistar rat assessed as reduction of paw edema at 100 mg/kg relative to control; assay type: functional; parameters: scale not given: the % may be the effect or the level left; how it was run: as §1

Compound	Activity (Rattus norvegicus [1])	Activity (Rattus norvegicus [2])	inhibition in vivo at 250 mg/kg (Rattus norvegicus [3]) [%]	inhibition in vivo at 250 mg/kg (Rattus norvegicus [4]) [%]	inhibition in vivo at 250 mg/kg (Rattus norvegicus [5]) [%]	Activity (Rattus norvegicus [6])	Activity (Rattus norvegicus [7])	Activity (Rattus norvegicus [8]) [%]
C[C@H]1[C@H](C)CC[C@]2(C)CC[C@]3(C)C(=CC(=O)[C@@H]4[C@@]5(C)CC[C@@H](O)[C@](C)(C(=O)O)[C@@H]5CC[C@]43C)[C@H]12	Active	Active						
C[C@H]1[C@H](C)CC[C@]2(C)CC[C@]3(C)C(=CC[C@@H]4[C@@]5(C)CC[C@@H](O)[C@](C)(C(=O)O)[C@@H]5CC[C@]43C)[C@H]12 [BOSWELLIC ACID]			28.6	36.4	25.8			
CC1(C)CC[C@]2(C)CC[C@]3(C)C(=CC[C@@H]4[C@@]5(C)CC[C@@H](O)[C@](C)(C(=O)O)[C@@H]5CC[C@]43C)[C@@H]2C1			28.6	36.4	25.8			
N[C@@H]1[C@@H](O)[C@H](O)[C@@H](CO)O[C@H]1O [GLUCOSAMINE]			15.2	21.6	16.1			
CC(C)Cc1ccc([C@H](C)C(=O)O)cc1 [DEXIBUPROFEN]						Active	Active	55.64
